Measured values: ChEMBL document CHEMBL1124172 (J Med Chem, 1988)
In brackets after ≈: the same amount, converted by molar mass. Activity calls are given as the source filed them. No cut-off for these calls is given here.

Columns and labels:
A204 = test: In vitro cytotoxicity against human A204 Rhabdomyosarcoma cell line; type: functional, cell-based
In short: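 A204 human rhabdomyosarcoma soft-agarose colony assay. 10^4 trypsin/EDTA-dissociated cells in 0.3% agarose over a 0.5% agarose base, in DMEM with 10% FCS, at 37 °C and 5% CO2. Compound was applied in an upper medium layer on day 1 for 24 h, then washed out. Colonies >60 µm were counted after 7–9 days by tetrazolium stain and image analysis. Quadruplicates with vehicle controls, at least four concentrations up to 100 or 1000 µg/mL. IC50 from a monoexponential least-squares fit over at least three preparations, mean ± SE.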

Mus musculus [1] = test: In vivo antitumor activity against P388 Lymphocytic Leukemia in mice at 92 mg/kg expressed as T/C value; type: functional
Mus musculus [2] = test: In vivo antitumor activity against P388 Lymphocytic Leukemia in mice at 23 mg/kg expressed as T/C value; type: functional
Mus musculus [3] = test: In vivo antitumor activity against P388 Lymphocytic Leukemia measured as Survivors on day 5 at 11.50 mg/kg; 6/6; type: functional; settings: dose 11.5 mg/kg
Mus musculus [4] = test: In vivo antitumor activity against P388 Lymphocytic Leukemia in mice at 11.50 mg/kg expressed as T/C value; type: functional; settings: dose 11.5 mg/kg
Mus musculus [5] = test: In vivo antitumor activity against P388 Lymphocytic Leukemia in mice at 46 mg/kg expressed as T/C value; type: functional
Mus musculus [6] = test: In vivo antitumor activity against P388 Lymphocytic Leukemia measured as Survivors on day 5 at 23 mg/kg; 6/6; type: functional
Mus musculus [7] = test: Weight difference when tested in vivo for antitumor activity against P388 Lymphocytic Leukemia; type: functional
Mus musculus [8] = test: In vivo antitumor activity against P388 Lymphocytic Leukemia measured as Survivors on day 5 at 92 mg/kg; 6/6; type: functional
Mus musculus [9] = test: In vivo antitumor activity against P388 Lymphocytic Leukemia measured as Survivors on day 5 at 46 mg/kg; 6/6; type: functional
Mus musculus [10] = test: In vivo antitumor activity against P388 Lymphocytic Leukemia measured as Survivors on day 5 at 17.75 mg/kg; 5/6; type: functional
Mus musculus [11] = test: In vivo antitumor activity against P388 Lymphocytic Leukemia in mice at 35.5 mg/kg expressed as T/C value; type: functional
Mus musculus [12] = test: In vivo antitumor activity against P388 Lymphocytic Leukemia measured as Survivors on day 5 at 8.88 mg/kg; 6/6; type: functional
Mus musculus [13] = test: In vivo antitumor activity against P388 Lymphocytic Leukemia measured as Survivors on day 5 at 35.5 mg/kg; 6/6; type: functional
Mus musculus [14] = test: In vivo antitumor activity against P388 Lymphocytic Leukemia measured as Survivors on day 5 at 71 mg/kg; 5/6; type: functional
Mus musculus [15] = test: In vivo antitumor activity against P388 Lymphocytic Leukemia in mice at 71 mg/kg expressed as T/C value; type: functional
Mus musculus [16] = test: In vivo antitumor activity against P388 Lymphocytic Leukemia in mice at 17.75 mg/kg expressed as T/C value; type: functional
Mus musculus [17] = test: In vivo antitumor activity against P388 Lymphocytic Leukemia in mice at 8.88 mg/kg expressed as T/C value; type: functional
Mus musculus [18] = test: In vivo antitumor activity against P388 Lymphocytic Leukemia measured as Survivors on day 5 at 375 mg/kg; 6/6; type: functional
Mus musculus [19] = test: In vivo antitumor activity against P388 Lymphocytic Leukemia measured as Survivors on day 5 at 1500 mg/kg; 6/6; type: functional
Mus musculus [20] = test: In vivo antitumor activity against P388 Lymphocytic Leukemia in mice at 187.5 mg/kg expressed as T/C value; type: functional
Mus musculus [21] = test: In vivo antitumor activity against P388 Lymphocytic Leukemia in mice at 375 mg/kg expressed as T/C value
Mus musculus [22] = test: In vivo antitumor activity against P388 Lymphocytic Leukemia measured as Survivors on day 5 at 187.5 mg/kg; 6/6; type: functional
Mus musculus [23] = test: In vivo antitumor activity against P388 Lymphocytic Leukemia in mice at 1500 mg/kg expressed as T/C value; type: functional
Mus musculus [24] = test: In vivo antitumor activity against P388 Lymphocytic Leukemia in mice at 750 mg/kg expressed as T/C value; type: functional
Mus musculus [25] = test: In vivo antitumor activity against P388 Lymphocytic Leukemia measured as Survivors on day 5 at 750 mg/kg; 6/6; type: functional
Mus musculus [26] = test: In vivo antitumor activity against P388 Lymphocytic Leukemia measured as survivors on day 5 at 81.25 mg/kg (repeat); 6/6; type: functional
Mus musculus [27] = test: In vivo antitumor activity against P388 Lymphocytic Leukemia measured as survivors on day 5 at 40.60 mg/kg (repeat); 6/6; type: functional; settings: dose 40.6 mg/kg
Mus musculus [28] = test: In vivo antitumor activity against P388 Lymphocytic Leukemia measured as survivors on day 5 at 325 mg/kg (repeat); 0/6; type: functional
Mus musculus [29] = test: In vivo antitumor activity against P388 Lymphocytic Leukemia measured as Survivors on day 5 at 325 mg/kg; 0/6; type: functional
Mus musculus [30] = test: Weight difference when tested in vivo for antitumor activity against P388 Lymphocytic Leukemia; weight difference expressed as (T-C); Not active; type: functional, organism-based
Mus musculus [31] = test: In vivo antitumor activity against P388 Lymphocytic Leukemia in mice expressed as T/C value; Toxic
Mus musculus [32] = test: In vivo antitumor activity against P388 Lymphocytic Leukemia in mice at 162.5 mg/kg expressed as T/C value(repeat); type: functional
Mus musculus [33] = test: In vivo antitumor activity against P388 Lymphocytic Leukemia measured as Survivors on day 5 at 650 mg/kg; 0/6; type: functional
Mus musculus [34] = test: In vivo antitumor activity against P388 Lymphocytic Leukemia measured as Survivors on day 5 at 162.50 mg/kg; 6/6; type: functional; settings: dose 162.5 mg/kg
Mus musculus [35] = test: In vivo antitumor activity against P388 Lymphocytic Leukemia in mice at 1300 mg/kg expressed as T/C value; Toxic; type: toxicity, organism-based; design: dose 1300 mg/kg
Mus musculus [36] = test: In vivo antitumor activity against P388 Lymphocytic Leukemia in mice at 40.60 mg/kg expressed as T/C value (repeat); type: functional; settings: dose 40.6 mg/kg
Mus musculus [37] = test: In vivo antitumor activity against P388 Lymphocytic Leukemia in mice at 162.50 mg/kg expressed as T/C value; type: functional; settings: dose 162.5 mg/kg
Mus musculus [38] = test: In vivo antitumor activity against P388 Lymphocytic Leukemia in mice at 650 mg/kg expressed as T/C value; Toxic; type: toxicity, organism-based; design: dose 650 mg/kg
Mus musculus [39] = test: In vivo antitumor activity against P388 Lymphocytic Leukemia in mice at 81.25 mg/kg expressed as T/C value (repeat); type: functional
P388 = test: Weight difference when tested in vivo for antitumor activity against P388 Lymphocytic Leukemia; weight difference expressed as (T-C); type: functional, Mus musculus
Mus musculus [40] = test: In vivo antitumor activity against P388 Lymphocytic Leukemia in mice at 325 mg/kg expressed as T/C value); Toxic; type: toxicity, organism-based; design: dose 325 mg/kg
Mus musculus [41] = test: In vivo antitumor activity against P388 Lymphocytic Leukemia measured as Survivors on day 5 at 1300 mg/kg; 0/6; type: functional
Mus musculus [42] = test: In vivo antitumor activity against P388 Lymphocytic Leukemia measured as survivors on day 5 at 162.50 mg/kg (repeat); 6/6; type: functional; settings: dose 162.5 mg/kg

Question: With `CC1C(=O)O[C@@H]2CCN3CC=C(COC(=O)C(C)(O)C1(C)O)[C@H]23` (some centres not stated) as the compound, how does the IC50 (A204) read?
Answer: Its IC50 is 316 µg/mL (≈ 971 µM).

Question: `CC(C)C(O)(C(=O)O[C@@H]1CCN2CC[C@H](CO)[C@H]12)C(C)O` (some centres not stated) was tested. Which T/C (Mus musculus [1]) did it give?
Answer: The T/C was 98%.

Question: What about the T/C (Mus musculus [2]) of the same compound?
Answer: Its T/C is 107%.

Question: And the Survivors (Mus musculus [3])?
Answer: The Survivors was 6.

Question: What about the T/C (Mus musculus [4]) of the same compound?
Answer: Its T/C is 111%.

Question: And the T/C (Mus musculus [5])?
Answer: The T/C was 105%.

Question: What about the Survivors (Mus musculus [6]) of the same compound?
Answer: Its Survivors is 6.

Question: And the Weight difference (Mus musculus [7])?
Answer: The Weight difference was -1.2.

Question: What about the Survivors (Mus musculus [8]) of the same compound?
Answer: The Survivors was 6.

Question: What about the Survivors (Mus musculus [9]) of the same compound?
Answer: Its Survivors is 6.

Question: Which results are given for `CCC(O)(C(=O)OCC1=CC[N+]2([O-])CC[C@H](OC(=O)[C@@](O)(CC)c3ccccc3)[C@@H]12)c1ccccc1` (some centres not stated)?
Answer: Survivors (Mus musculus [10]): 5; T/C (Mus musculus [11]): 106%; Survivors (Mus musculus [12]): 6; Survivors (Mus musculus [13]): 6; Survivors (Mus musculus [14]): 5; T/C (Mus musculus [15]): 109%; T/C (Mus musculus [16]): 100%; T/C (Mus musculus [17]): 107%

Question: What does the source list for `CC(C)C(O)(C(=O)OCC1CC[N+]2([O-])CC[C@@H](O)[C@@H]12)C(C)O` (some centres not stated)?
Answer: Survivors (Mus musculus [18]): 6; Survivors (Mus musculus [19]): 6; T/C (Mus musculus [20]): 94%; T/C (Mus musculus [21]): 106%; Survivors (Mus musculus [22]): 6; T/C (Mus musculus [23]): 106%; T/C (Mus musculus [24]): 95%; Survivors (Mus musculus [25]): 6; IC50 (A204): 320 µg/mL (≈ 1010 µM)

Question: How did the IC50 (A204) turn out when `CC(C)C(O)(C(=O)OCC1=CCN2CC[C@@H](O)[C@@H]12)C(C)O` (some centres not stated) [INDICINE] was run?
Answer: The IC50 was 34 µg/mL (≈ 114 µM).

Question: Which Survivors (Mus musculus [26]) does the source give for `CC(C)C(O)(C(=O)OCC1CCN2CC[C@@H](O)[C@@H]12)C(C)O` (some centres not stated) here?
Answer: The Survivors was 6.

Question: And the Survivors (Mus musculus [27])?
Answer: The Survivors was 6.

Question: And the Survivors (Mus musculus [28])?
Answer: The Survivors was 0.

Question: And the Survivors (Mus musculus [29])?
Answer: Its Survivors is 0.

Question: What about the Weight difference (Mus musculus [30]) of the same compound?
Answer: Its Weight difference is “inactive”.

Question: And the T/C (Mus musculus [31])?
Answer: The T/C was “Toxic”.

Question: What about the T/C (Mus musculus [32]) of the same compound?
Answer: Its T/C is 98%.

Question: What about the Survivors (Mus musculus [33]) of the same compound?
Answer: Its Survivors is 0.

Question: And the Survivors (Mus musculus [34])?
Answer: Its Survivors is 6.

Question: What about the T/C (Mus musculus [35]) of the same compound?
Answer: The T/C was “Toxic”.

Question: And the T/C (Mus musculus [36])?
Answer: Its T/C is 96%.

Question: And the T/C (Mus musculus [37])?
Answer: Its T/C is 92%.

Question: What about the T/C (Mus musculus [38]) of the same compound?
Answer: Its T/C is “Toxic”.

Question: What about the T/C (Mus musculus [39]) of the same compound?
Answer: The T/C was 102%.

Question: What about the Weight difference (P388) of the same compound?
Answer: The Weight difference was 0.5.

Question: What about the T/C (Mus musculus [40]) of the same compound?
Answer: Its T/C is “Toxic”.

Question: And the Survivors (Mus musculus [41])?
Answer: Its Survivors is 0.

Question: What about the IC50 (A204) of the same compound?
Answer: Its IC50 is 400 µg/mL (≈ 1330 µM).

Question: And the Survivors (Mus musculus [42])?
Answer: The Survivors was 6.
